Results pooled from the literature.
Each line is one published result; the experiments were not run side by side.
Observed: cell growth or viability

CCOC(=O)CCc1ccccc1OP(=O)(OC[C@H]1O[C@@H](n2cnc3c(N)nc(N)nc32)[C@](C)(O)[C@@H]1O)Oc1ccccc1CCC(=O)OCC  CC50 (Huh-7; replicon): > 10 µM
CCC/C=C/C=C/C(=O)O[C@H]1/C(=C/C(=O)OC)C[C@H]2C[C@H]([C@@H](C)O)OC(=O)C[C@H](O)C[C@@H]3C[C@H](OC(C)=O)C(C)(C)[C@](O)(C[C@@H]4C/C(=C/C(=O)OC)C[C@H](/C=C/C(C)(C)[C@]1(O)O2)O4)O3  CC50 (BGM; MTS; 5 days): ~100 µM
CCCCCCCCCCOc1cc2c(O)c(C(=O)OCC)cnc2cc1OCC  IC50 (Huh-7; 72 h): > 100 µM
CC(C)[C@H](N)C(=O)N1CCC[C@H]1B(O)O  viability (HEK-293T; ATP luminescence; 60 µM, 5 days): 97%
CC(C)(CO)C(=O)SCCOP(=O)(NCc1ccccc1)OC[C@H]1O[C@@H](n2cnc3c(=O)[nH]c(N)nc32)[C@](C)(O)[C@@H]1O (mixture of isomers)  CC50 (Huh-7; replicon): > 10 µM
COC(=O)[C@@H]1[C@@H](c2ccccc2)[C@]2(c3ccc(OC)cc3)Oc3cc(OC)cc(OC)c3[C@@]23N=C(C)N[C@@]13O  CC50 (HepG2; MTT; 24 h): 0.0658 µM
CC(C)(C)C(O)C(Oc1ccc(-c2ccccc2)cc1)n1cncn1 (centres unmarked)  CC50 (Huh-7; MTT; 24 h): > 400 µM
O=c1c(O[C@@H]2O[C@H](CO)[C@@H](O)[C@H](O)[C@H]2O)c(-c2ccc(O)cc2)oc2cc(O)cc(O)c12  IC50 (HepG2; WST-1): 37.8 µM
